“And” between values parts separate entries of the source, which are not always exact repeats. Equal values may be shown once.
Key:
physchem = details: pH 7.4, aqueous buffer
[1] = Non-denaturing gradient gel electrophoresis; format: physicochemical; details: Native-PAGE 4–20% Tris-glycine gel; stock solutions 1 mg/ml PBS, pH 7.4; 3 μg per well
[2] = Circular dichroism spectroscopy, secondary structure; format: physicochemical
Method in brief: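 Lipid-free peptide in 10 mM sodium phosphate, pH 7.4, at 25°C; 2 mg/ml stock diluted in the same buffer to 6–310 μM (18–1000 μg/ml). Four scans at 20 nm/min averaged per concentration. α-Helicity derived from molar ellipticity at 222 nm; [θ]222/[θ]208 ratio plotted against concentration. For TFE, 0.2 mg/ml peptide held ±50% TFE for 30 min at 25°C before scanning (n=3).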

[3] = Gel-filtration chromatography; format: physicochemical
Method in brief: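 Size-exclusion FPLC on Superdex 75 or Superdex Peptide columns equilibrated in PBS (10 mM phosphate, 150 mM NaCl, pH 7.4), run at 0.5 ml/min at room temperature. 0.2 ml of peptide stock (0.125 to 140 mg/ml; concentration set by A280) injected, with elution read at 280 or 215 nm. Columns calibrated with molecular weight standards. Stocks also run after 2 years' sterile storage at 4°C or 24 h at 37°C.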

[4] = DMS cross-linking / SDS-PAGE of self-associated forms; format: physicochemical; details: 20-fold molar excess DMS, 3 h, 25 °C; SDS-PAGE 10–20% Tricine gel
Method in brief: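 Peptide at various concentrations reacted with 20-fold molar excess dimethylsuberimidate for 3 h at 25°C, then quenched with 50 mM Tris-HCl. Mixed with SDS loading buffer, boiled 1 min, and run on 10–20% Tris-Tricine SDS-PAGE. Protein stain visualized cross-linked species, sized against 1.7–40 kDa markers.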

[5] = Small angle X-ray scattering; format: physicochemical
Method in brief: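 Concentration-scaled intensity at q = 0 converted to mass by calibration against lysozyme, xylanase and BSA. Ab initio shape from ten averaged modelling runs. Two independent peptide preparations measured.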

J774 mouse macrophages = details: lipid-free peptide; cited from earlier work

Substance	solubility (physchem) [µg/mL]	migration form on non-denaturing gel (aggregation) [1]	α-helical content, presence of 50% TFE ([2]; 0.2 mg/ml, 50% TFE) [%]	α-helical content, absence of TFE ([2]; 0.2 mg/ml, no TFE) [%]	α-helical content, extensively diluted sample ([2]; 6 μM, i.e. 18 μg/ml, 10 mM phosphate buffer pH 7.4, 25 °C) [%]	α-helical content with 50% TFE compared to controls with no TFE ([2]; 0.2 mg/ml, 10 mM phosphate pH 7.4, 30 min TFE at 25 °C, n=3)	222/208 ellipticity ratio ([2]; 50% TFE)	α-helical content ([2]; lipid-free peptide, 10 mM phosphate buffer pH 7.4, 25 °C, 0.2 mg/ml (62 μM), from molar ellipticity at 222 nm, mean ± SD, n=4) [%]	gel-filtration profile after prolonged storage ([3]; 2 years in PBS at 4 °C under sterile conditions, data not shown)	concentration at which monomeric ATI-5261 predominated ([3]; FPLC (Superdex 75 and Peptide columns) and SDS-PAGE/DMS cross-linking) [ng/mL]	concentration at which peptide monomers were predominant ([3]; FPLC, allowing for ~10-fold dilution on the columns, PBS pH 7.4) [ng/mL]	MW of the peptide assembly by FPLC ([3]; Superdex Peptide 10/300 GL column, 1 mg peptide/ml, PBS, A215, calibrated with (Gly)6, aprotinin, ribonuclease A) [kDa]	gel-filtration profile after incubation at 37 °C ([3]; incubation at 37 °C for 24 h, data not shown)	concentration range of dissociation of the tetrameric assembly to monomers [4] [mg/ml]	SAXS MW relative to monomeric weight of the peptide (3230 Da) ([5]; 2–8 mg/ml PBS pH 7.4)	aggregation detected from X-ray intensity profiles ([5]; peptide at 2–8 mg/ml PBS)	concentration of saturation in cholesterol efflux (J774 mouse macrophages) [µg/mL]
Ac-DWFKAFYDKVAEKFKEAF-NH2 [peptide 4F, reference compound]	~1000	aggregated as high molecular weight (HMW) species	49	28	–	–	–	–	–	–	–	–	–	–	–	–	–
Ac-EVRSKLEEWFAAFREFAEEFLARLKS-NH2 [ATI-5261]	–	low molecular weight (LMW) band	–	–	82.6	remained unchanged	< 1	74.1±6.8	not altered	≤ 25000	< 25000	12.8	not altered	0.5 to 0.025	~4 times and 4.1 times	Little or no aggregation	3

From article PMC3100537 (Biochemistry, 2011)
